Reference: ChEMBL document CHEMBL4028914, “Structure-Based Design of 6-Chloro-4-aminoquinazoline-2-carboxamide Derivatives as Potent and Selective p21-Activated Kinase 4 (PAK4) Inhibitors” (J Med Chem, 2018)

Legend:
[1] = Stability in Sprague-Dawley rat blood plasma assessed as compound remaining at 2 uM measured after 120 mins by LC-MS/MS method; type: ADME, cell-free; details: read-out: Stability
[2] = Aqueous solubility of the compound at pH 7.4 by UV-metric method; type: physicochemical
[3] = Intrinsic clearance in human liver microsomes at 1 uM measured after 1 hr by LC-MS/MS method; type: ADME, microsome; details: read-out: CLH
CYP2D6 = CYP2D6 (Homo sapiens, UniProt P10635); assay: Inhibition of CYP2D6 in human liver microsomes at 10 uM using dextromethorphan as substrate preincubated for 10 mins followed by NADPH addition measured after 10 mins by LC-MS/MS method; type: ADME; details: probe dextromethorphan
Method in brief: (§1)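 Each CYP isoform was tested at 10 μM compound. Positive controls: α-naphthoflavone (CYP1A2), sulfaphenazole (CYP2C9), ticlopidine (CYP2C19), quinidine (CYP2D6), ketoconazole (CYP3A4).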

[4] = Aqueous solubility of the compound at pH 2.0 by UV-metric method; type: physicochemical
[5] = Initial concentration in Sprague-Dawley rat at 2 mg/kg, iv by LC-MS/MS method; type: ADME, organism-based; details: in vivo
Method in brief: (§2)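 Single intravenous dose of 2 mg/kg given to Sprague-Dawley rats. Values are the mean ± SD of three independent determinations.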

[6] = Distribution coefficient, logD of the compound at pH 7.4 by UV-metric method; type: physicochemical; details: octanol/water
[7] = Solubility of the compound in DMSO by UV-metric method; type: physicochemical
CYP3A4 = CYP3A4 (Homo sapiens, UniProt P08684); assay: Inhibition of CYP3A4 in human liver microsomes at 10 uM using midozolam as substrate preincubated for 10 mins followed by NADPH addition measured after 10 mins by LC-MS/MS method; type: ADME; details: probe midozolam; method in brief: as §1
[8] = Stability in Sprague-Dawley rat blood plasma assessed as compound remaining at 2 uM measured after 60 mins by LC-MS/MS method; type: ADME, cell-free; details: read-out: Stability
[9] = Stability in rat liver microsomes assessed as compound remaining at 1 uM in absence of NADPH regenerating system measured after 1 hr by LC-MS/MS method; type: ADME, microsome; details: read-out: Stability
Method in brief: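 Control incubation with rat liver microsomes: buffer replaces the NADPH regenerating system for the whole 60 min incubation. Read-out is percent of parent compound remaining.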

[10] = Stability in rat liver microsomes assessed as compound remaining at 1 uM preincubated for 10 mins followed by NADPH addition measured after 1 hr by LC-MS/MS method; type: ADME, microsome; details: read-out: Stability
[11] = Cmax in Sprague-Dawley rat at 2 mg/kg, iv by LC-MS/MS method; type: ADME, organism-based; set-up: dose 2 mg/kg, route intravenous; details: in vivo; method in brief: as §2
[12] = Intrinsic clearance in rat liver at 1 uM measured after 1 hr by LC-MS/MS method; type: ADME, tissue-based; details: read-out: CLH
CYP2C19 = CYP2C19 (Homo sapiens, UniProt P33261); assay: Inhibition of CYP2C19 in human liver microsomes at 10 uM using S-mephenytoin as substrate preincubated for 10 mins followed by NADPH addition measured after 10 mins by LC-MS/MS method; type: ADME; details: probe S-mephenytoin; method in brief: as §1
[13] = Half life in Sprague-Dawley rat at 2 mg/kg, iv by LC-MS/MS method; type: ADME, organism-based; details: in vivo; method in brief: as §2
[14] = AUC (0 to t) in Sprague-Dawley rat at 2 mg/kg, iv by LC-MS/MS method; type: ADME, organism-based; details: in vivo; method in brief: as §2
[15] = Stability in human liver microsomes assessed as compound remaining at 1 uM preincubated for 10 mins followed by NADPH addition measured after 1 hr by LC-MS/MS method; type: ADME, microsome; details: read-out: Stability
[16] = molecular target: Voltage-gated inwardly rectifying potassium channel KCNH2 (Homo sapiens, UniProt Q12809); assay: Inhibition of human ERG by Qpatch assay
Method in brief: (§3)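 hERG current was recorded by automated patch clamp (Qpatch 16×) in CHO cells expressing hERG.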

[17] = Volume of distribution at steady state in Sprague-Dawley rat at 2 mg/kg, iv by LC-MS/MS method; type: ADME, organism-based; details: in vivo, read-out: Vdss
Method in brief: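 Sprague-Dawley rats receive a single intravenous dose of 2 mg/kg. Pharmacokinetic parameters derived are C0, clearance, Vss, T1/2, AUC(0−t) and AUC(0−∞). Values are averages of three independent determinations, reported as mean ± SD.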

[18] = Half life in rat liver microsomes at 1 uM preincubated for 10 mins followed by NADPH addition measured after 1 hr by LC-MS/MS method; type: ADME, microsome
[19] = Intrinsic clearance in rat liver microsomes at 1 uM measured after 1 hr by LC-MS/MS method; type: ADME, microsome; details: read-out: CLH
CYP1A2 = molecular target: T1, CYP1A2 (Homo sapiens, UniProt P05177); assay: Inhibition of CYP1A2 in human liver microsomes at 10 uM using phenacetin as the substrate preincubated for 10 mins followed by NADPH addition measured after 10 mins by LC-MS/MS method; type: ADME; details: probe phenacetin; method in brief: as §1
T1 sequence (P05177 whole entry): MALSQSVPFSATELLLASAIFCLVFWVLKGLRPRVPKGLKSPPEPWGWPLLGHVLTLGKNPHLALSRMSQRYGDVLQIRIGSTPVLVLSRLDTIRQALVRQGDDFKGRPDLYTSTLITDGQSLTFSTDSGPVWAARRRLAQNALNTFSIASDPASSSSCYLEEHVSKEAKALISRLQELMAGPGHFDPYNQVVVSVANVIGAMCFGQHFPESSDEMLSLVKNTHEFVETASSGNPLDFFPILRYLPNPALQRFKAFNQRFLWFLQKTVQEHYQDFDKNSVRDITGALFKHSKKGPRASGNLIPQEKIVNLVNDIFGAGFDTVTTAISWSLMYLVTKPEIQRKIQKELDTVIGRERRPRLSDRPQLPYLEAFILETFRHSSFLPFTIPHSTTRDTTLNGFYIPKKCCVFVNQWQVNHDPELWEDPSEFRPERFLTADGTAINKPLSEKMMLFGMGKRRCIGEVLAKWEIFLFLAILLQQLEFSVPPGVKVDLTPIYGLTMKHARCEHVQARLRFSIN

[20] = Stability in human liver microsomes assessed as compound remaining at 1 uM in absence of NADPH regenerating system measured after 1 hr by LC-MS/MS method; type: ADME, microsome; details: read-out: Stability
Method in brief: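 Liver microsomal incubation ran for 60 min without the NADPH regenerating system, which was replaced by buffer. Read-out was percent compound remaining.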

hERG (KCNH2) = hERG (KCNH2) (Homo sapiens, UniProt Q12809); assay: Inhibition of human ERG at 40 uM by Qpatch assay relative to control; method in brief: as §3
[21] = Dissociation constant, pKa of compound; type: physicochemical
[22] = Half life in human liver microsomes at 1 uM preincubated for 10 mins followed by NADPH addition measured after 1 hr by LC-MS/MS method; type: ADME, microsome
[23] = Partition coefficient, log P of the compound by UV-metric method; type: physicochemical; details: octanol/water
CYP2C9 = CYP2C9 (Homo sapiens, UniProt P11712); assay: Inhibition of CYP2C9 in human liver microsomes at 10 uM using diclofenac as substrate preincubated for 10 mins followed by NADPH addition measured after 10 mins by LC-MS/MS method; type: ADME; details: probe diclofenac; method in brief: as §1
[24] = Intrinsic clearance in human liver at 1 uM measured after 1 hr by LC-MS/MS method; type: ADME, tissue-based; details: read-out: CLH
[25] = Clearance in Sprague-Dawley rat at 2 mg/kg, iv by LC-MS/MS method; type: ADME, organism-based; details: in vivo; method in brief: as §2
[26] = AUC (0 to infinity) in Sprague-Dawley rat at 2 mg/kg, iv by LC-MS/MS method; type: ADME, organism-based; set-up: dose 2 mg/kg, route intravenous, time infinity; details: in vivo; method in brief: as §2

Sequence of Voltage-gated inwardly rectifying potassium channel KCNH2 (Q12809 whole entry): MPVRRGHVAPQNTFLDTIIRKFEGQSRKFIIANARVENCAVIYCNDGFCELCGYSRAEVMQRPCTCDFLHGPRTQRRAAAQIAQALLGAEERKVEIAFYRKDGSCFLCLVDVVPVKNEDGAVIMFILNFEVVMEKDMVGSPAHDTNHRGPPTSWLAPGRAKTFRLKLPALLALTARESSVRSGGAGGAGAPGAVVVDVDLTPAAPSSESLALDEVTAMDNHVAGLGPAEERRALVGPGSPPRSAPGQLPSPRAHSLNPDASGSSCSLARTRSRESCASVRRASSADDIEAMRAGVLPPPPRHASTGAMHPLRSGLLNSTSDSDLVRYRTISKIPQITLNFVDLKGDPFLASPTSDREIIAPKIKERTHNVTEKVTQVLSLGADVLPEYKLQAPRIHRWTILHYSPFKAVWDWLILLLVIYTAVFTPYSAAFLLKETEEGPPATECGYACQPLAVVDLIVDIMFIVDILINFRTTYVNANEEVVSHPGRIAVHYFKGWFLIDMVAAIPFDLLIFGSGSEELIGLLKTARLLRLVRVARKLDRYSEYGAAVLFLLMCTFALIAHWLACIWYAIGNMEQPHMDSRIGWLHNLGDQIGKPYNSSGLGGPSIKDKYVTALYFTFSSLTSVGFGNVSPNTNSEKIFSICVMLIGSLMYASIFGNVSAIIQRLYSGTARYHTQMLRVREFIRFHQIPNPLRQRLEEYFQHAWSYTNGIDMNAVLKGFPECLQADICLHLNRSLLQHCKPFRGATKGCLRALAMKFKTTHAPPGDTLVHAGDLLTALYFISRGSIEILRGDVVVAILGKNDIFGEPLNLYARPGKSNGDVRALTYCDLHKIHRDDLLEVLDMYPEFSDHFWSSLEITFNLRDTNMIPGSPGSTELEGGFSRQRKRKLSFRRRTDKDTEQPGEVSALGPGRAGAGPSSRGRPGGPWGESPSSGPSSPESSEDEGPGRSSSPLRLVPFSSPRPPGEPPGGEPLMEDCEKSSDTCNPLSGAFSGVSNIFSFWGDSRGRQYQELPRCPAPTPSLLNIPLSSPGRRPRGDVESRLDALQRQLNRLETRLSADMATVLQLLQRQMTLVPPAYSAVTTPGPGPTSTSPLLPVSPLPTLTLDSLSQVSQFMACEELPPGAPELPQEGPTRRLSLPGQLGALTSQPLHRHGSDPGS
Sequence of hERG (KCNH2) (Q12809 whole entry): as above
Sequence of CYP3A4 (P08684 whole entry): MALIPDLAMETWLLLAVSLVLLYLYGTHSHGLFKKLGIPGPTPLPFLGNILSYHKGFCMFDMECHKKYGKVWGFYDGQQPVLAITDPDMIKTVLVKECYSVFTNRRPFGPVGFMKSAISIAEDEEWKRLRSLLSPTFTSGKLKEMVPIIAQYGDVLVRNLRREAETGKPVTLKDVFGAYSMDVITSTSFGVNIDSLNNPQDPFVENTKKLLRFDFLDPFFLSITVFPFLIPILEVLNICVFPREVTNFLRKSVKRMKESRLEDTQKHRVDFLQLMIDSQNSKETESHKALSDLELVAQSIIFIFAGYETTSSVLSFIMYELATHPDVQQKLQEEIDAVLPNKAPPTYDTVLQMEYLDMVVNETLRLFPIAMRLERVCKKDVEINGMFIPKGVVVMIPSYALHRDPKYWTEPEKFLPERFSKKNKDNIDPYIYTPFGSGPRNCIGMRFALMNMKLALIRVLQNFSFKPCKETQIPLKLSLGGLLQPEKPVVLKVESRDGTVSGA
Sequence of CYP2C9 (P11712 whole entry): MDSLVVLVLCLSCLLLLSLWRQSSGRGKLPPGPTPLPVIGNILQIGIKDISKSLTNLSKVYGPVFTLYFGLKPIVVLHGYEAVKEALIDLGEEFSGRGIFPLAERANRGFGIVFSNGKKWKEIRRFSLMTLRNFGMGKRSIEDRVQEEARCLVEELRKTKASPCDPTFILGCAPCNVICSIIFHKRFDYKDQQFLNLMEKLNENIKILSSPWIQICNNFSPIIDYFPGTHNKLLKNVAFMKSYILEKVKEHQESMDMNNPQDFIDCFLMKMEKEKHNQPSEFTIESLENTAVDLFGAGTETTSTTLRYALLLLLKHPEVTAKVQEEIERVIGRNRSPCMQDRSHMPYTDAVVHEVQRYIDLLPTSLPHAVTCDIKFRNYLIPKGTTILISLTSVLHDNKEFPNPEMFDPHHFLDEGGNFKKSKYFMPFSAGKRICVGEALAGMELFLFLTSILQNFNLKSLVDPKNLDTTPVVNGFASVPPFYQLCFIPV
Sequence of CYP2C19 (P33261 whole entry): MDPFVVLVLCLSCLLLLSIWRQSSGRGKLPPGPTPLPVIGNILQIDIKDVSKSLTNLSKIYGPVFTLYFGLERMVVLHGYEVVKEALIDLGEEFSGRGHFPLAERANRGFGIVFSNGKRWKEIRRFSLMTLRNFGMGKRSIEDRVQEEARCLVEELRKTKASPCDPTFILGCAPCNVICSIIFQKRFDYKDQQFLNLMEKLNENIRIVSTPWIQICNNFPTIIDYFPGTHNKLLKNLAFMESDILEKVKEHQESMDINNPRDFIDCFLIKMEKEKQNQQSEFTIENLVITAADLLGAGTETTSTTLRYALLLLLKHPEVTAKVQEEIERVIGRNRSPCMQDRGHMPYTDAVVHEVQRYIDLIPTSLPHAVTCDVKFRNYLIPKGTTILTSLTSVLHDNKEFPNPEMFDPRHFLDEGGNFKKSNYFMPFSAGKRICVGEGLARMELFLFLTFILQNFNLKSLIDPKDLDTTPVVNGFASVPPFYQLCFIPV
Sequence of CYP2D6 (P10635 whole entry, canonical isoform): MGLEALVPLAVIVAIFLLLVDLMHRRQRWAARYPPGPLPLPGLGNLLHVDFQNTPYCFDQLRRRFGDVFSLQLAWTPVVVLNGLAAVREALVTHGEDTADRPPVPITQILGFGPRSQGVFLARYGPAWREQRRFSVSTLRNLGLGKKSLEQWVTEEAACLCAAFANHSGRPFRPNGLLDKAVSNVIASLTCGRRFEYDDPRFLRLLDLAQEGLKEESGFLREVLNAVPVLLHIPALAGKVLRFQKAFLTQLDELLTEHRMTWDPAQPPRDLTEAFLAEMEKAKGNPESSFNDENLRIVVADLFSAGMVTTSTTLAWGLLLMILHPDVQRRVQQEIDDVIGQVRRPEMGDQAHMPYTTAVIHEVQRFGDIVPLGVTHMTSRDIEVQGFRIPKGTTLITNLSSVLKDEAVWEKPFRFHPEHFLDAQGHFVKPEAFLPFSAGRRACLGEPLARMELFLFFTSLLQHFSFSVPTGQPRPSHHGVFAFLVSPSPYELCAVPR

C[C@@H]1CN(C(=O)c2nc(Nc3cc(C4CC4)[nH]n3)c3cc(Cl)ccc3n2)CCN1.Cl
remaining at 2 h, 2 µM [1]: 115%
solubility [2]: > 10000 µg/mL
microsomal CLint at 1 µM [3]: 28.7 µL/min/mg
inhibition at 10 min, 10 µM (CYP2D6): 1.8%
solubility [4]: > 10000 µg/mL
C0 [5]: 736 ng/mL
logD [6]: 1.9
solubility [7]: > 30 mM
inhibition at 10 min, 10 µM (CYP3A4): 2.3%
remaining at 1 h, 2 µM [8]: 110%
remaining at 1 h, 1 µM [9]: 97%
remaining at 1 h, 1 µM [10]: 36.9%
Cmax [11]: 736 ng/mL
CLint scaled at 1 µM [12]: 59.7 mL/min/kg
inhibition at 10 min, 10 µM (CYP2C19): 12.2%
half-life [13]: 87.6 min
AUC(0-t) [14]: 465 ng·h/mL
remaining at 1 h, 1 µM [15]: 41.9%
IC50 [16]: > 40 µM
Vd [17]: 6.43 L/kg
half-life at 1 µM [18]: 41.8 min
microsomal CLint at 1 µM [19]: 33.2 µL/min/mg
inhibition at 10 min, 10 µM (CYP1A2): 17.2%
remaining at 1 h, 1 µM [20]: 103%
inhibition at 40 µM (hERG (KCNH2)): 42%
pKa [21]: 7.93
half-life at 1 µM [22]: 48.4 min
logP [23]: 2.54
inhibition at 10 min, 10 µM (CYP2C9): 15.1%
CLint scaled at 1 µM [24]: 25.8 mL/min/kg
clearance [25]: 70.7 mL/min/kg
AUC(0-inf) [26]: 472 ng·h/mL
